Measurements published in ChEMBL document CHEMBL1125464, “1,3,6-trisubstituted indoles as peptidoleukotriene antagonists: benefits of a second, polar, pyrrole substituent” (J Med Chem, 1992).
Each block holds one molecule with its values, some of them ahead of it.

Columns and labels:
[1] = Negative logarithm of the molar dissociation constant; type: ADME
In short: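 Paired guinea pig tracheal spirals at 37 °C in Krebs gassed with 95% O2/5% CO2, 2 g resting tension. Responses expressed relative to 30 uM carbachol. Antagonist or vehicle preincubated 30 min, then cumulative LTE4 concentration-response curves, one per tissue. EC50 by linear regression; KB = [antagonist]/(dose ratio − 1), per Furchgott.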

[2] = species on record: Cavia porcellus; assay: Dissociation constant on guinea pig tracheal spirals utilizing LTE4 as agonist; details: Trachea
[3] = species on record: Cavia porcellus; assay: Compound was evaluated for the displacement of [3H]LTD4 on guinea pig lung parenchymal membranes; set-up: species or system Lung parenchyma
In short: (§1)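 Membranes from perfused lungs of male Hartley guinea pigs (300-400 g) in PIPES pH 7.5 with 10 mM CaCl2, 10 mM MgCl2, 2 mM cysteine and 2 mM glycine. 1 nM 3H-LTD4 at 22 °C for 30 min; nonspecific binding with 2 uM LTD4. Filtration, then scintillation counting. IC50 by nonlinear least squares, Ki by Cheng-Prusoff; mean of two experiments in duplicate.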

[4] = species on record: Cavia porcellus; assay: Inhibition of LTE4 (8 nM) induced contraction of guinea pig tracheal spirals at a concentration of 0.1 uM; type: functional, Trachea
In short: (§2)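 Paired tracheal spirals at 37 °C in Krebs gassed with 95% O2/5% CO2 under 2 g tension, given repeated LTE4 challenges of 10 min. Compound or vehicle added 10 min before a third challenge. % inhibition = (2nd − 3rd response)/2nd × 100, corrected by subtracting the vehicle value. Paired t test, n ≥ 4.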

[5] = test system: Cavia porcellus; assay: Protection of conscious guinea pig lung function was determined by comparison of time required for the challenged animals to exhibit labored abdominal breathing after oral dose of 10 uM/kg; type: functional
In short: (§3)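 Conscious guinea pigs pretreated with indomethacin (10 mg/kg ip) and propranolol (5 mg/kg ip). Compound in PEG400 (<10% v/v)/PBS given orally 180 min before a challenge of up to 5 min with aerosolized 60 uM LTD4. Time to abdominal dyspnea scored blind. % protection is taken against vehicle controls; no end point by 300 s counts as 100%. Unpaired t test.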

[6] = species on record: Cavia porcellus; assay: Inhibition of LTE4 (8 nM) induced contraction of guinea pig tracheal spirals at a concentration of 0.33 uM; type: functional, Trachea; in short: as §2
[7] = test system: Cavia porcellus; assay: Protection of conscious guinea pig lung function was determined by comparison of time required for the challenged animals to exhibit labored abdominal breathing after oral dose of 0.3 uM/kg; type: functional; in short: as §3
[8] = species on record: Cavia porcellus; assay: Inhibition of LTE4 (8 nM) induced contraction of guinea pig tracheal spirals at a concentration of 3.3 uM; NS=not statistically significant; type: functional; details: Trachea; in short: as §2
[9] = test system: Cavia porcellus; assay: Protection of conscious guinea pig lung function was determined by comparison of time required for the challenged animals to exhibit labored abdominal breathing after oral dose of 3 uM/kg; type: functional; in short: as §3
[10] = species on record: Cavia porcellus; assay: Inhibition of LTE4 (8 nM) induced contraction of guinea pig tracheal spirals at a concentration of 0.5 uM; NS=not statistically significant; type: functional; details: Trachea; in short: as §2
[11] = species on record: Cavia porcellus; assay: Inhibition of LTE4 (8 nM) induced contraction of guinea pig tracheal spirals at a concentration of 3.3 uM; type: functional, Trachea; in short: as §2
[12] = species on record: Cavia porcellus; assay: Inhibition constant for the displacement of [3H]LTD4 on guinea pig lung parenchymal membranes; set-up: species or system Lung parenchyma; in short: as §1
[13] = species on record: Cavia porcellus; assay: Inhibition of LTE4 (8 nM) induced contraction of guinea pig tracheal spirals at a concentration of 100 nM; type: functional, Trachea; in short: as §2
[14] = species on record: Cavia porcellus; assay: Inhibition of LTE4 (8 nM) induced contraction of guinea pig tracheal spirals at a concentration of 1 nM; type: functional, Trachea; in short: as §2
[15] = test system: Cavia porcellus; assay: Protection of conscious guinea pig lung function was determined by comparison of time required for the challenged animals to exhibit labored abdominal breathing after oral dose of 30 uM/kg; type: functional; in short: as §3

Compound: COc1cc(C(=O)NS(=O)(=O)c2ccccc2C)ccc1Cc1nn(C)c2ccc(C(=O)NCC3CCCC3)cc12
Ki [3]: 1.87 nM

Compound: COc1cc(C(=O)O)ccc1Cc1cn(C)c2ccc(NC(=O)CC3CCCC3)cc12
Inhibition [4]: 94%

Compound: COc1cc(C(=O)NS(=O)(=O)c2ccccc2C)ccc1Cn1cc(CC(C)C(=O)N(C)C)c2ccc(C(=O)NCC3CCCC3)cc21 (centres undefined)
Ki [3]: 2.32 nM | Protection [5]: 37% | Kb [2]: 0.65 nM

Compound: COc1cc(C(=O)NS(=O)(=O)c2ccccc2)ccc1Cc1cn(C2CCCC2)c2ccc(NC(=O)OC3CCCC3)cc12
pKB [1]: 7.84

Compound: COc1cc(C(=O)O)ccc1Cn1cc(C)c2ccc(C(=O)NCC3CCCC3)cc21
NS [8]: not statistically significant

Compound: COc1cc(C(=O)O)ccc1Cn1cc(Cl)c2ccc(NC(=O)OC3CCCC3)cc21
Inhibition [4]: 41%

Compound: COc1cc(C(=O)NS(=O)(=O)c2ccccc2)ccc1Cn1cc(C(C)=O)c2ccc(NC(=O)OC3CCCC3)cc21
Kb [2]: 0.123 nM

Compound: COc1cc(C(=O)NS(=O)(=O)c2ccccc2C)ccc1Cn1cc(CCC(=O)N2CCCC2)c2ccc(C(=O)NCC3CCCC3)cc21
Protection [9]: 49%

Compound: CCCCOC(=O)Nc1ccc2c(C)c(C)n(Cc3ccc(C(=O)O)cc3OC)c2c1
NS [10]: not statistically significant | Inhibition [11]: 81%

Compound: CCN(CC)C(=O)CCn1cc(Cc2ccc(C(=O)NS(=O)(=O)c3ccccc3C)cc2OC)c2cc(C(=O)NCC3CCCC3)ccc21
Ki [3]: 0.43 nM

Compound: COc1cc(C(=O)NS(=O)(=O)c2ccccc2C)ccc1Cn1cc(CCC(=O)N2CCC(C)(C)CC2)c2ccc(C(=O)NCC3CCCC3)cc21
Kb [2]: 4.45 nM

Compound: COc1cc(C(=O)O)ccc1Cn1cc(C(C)=O)c2ccc(NC(=O)OC3CCCC3)cc21
Inhibition [4]: 83%

Compound: COc1cc(C(=O)NS(=O)(=O)c2ccccc2)ccc1Cn1ccc2ccc(C(=O)NCC3CCCC3)cc21
Ki [12]: 86.8 nM | Inhibition [13]: 46% | Kb [2]: 14.2 nM

Compound: COc1cc(C(=O)O)ccc1Cn1ccc2ccc(C(=O)NCC3CCCC3)cc21
Inhibition [11]: 45%

Compound: CCCCOC(=O)Nc1ccc2cc(C)n(Cc3ccc(C(=O)O)cc3OC)c2c1
Inhibition [11]: 41%

The next lines start with results.

pKB [1]: 7.32
Compound: COc1cc(C(=O)O)ccc1Cc1c[nH]c2ccc(NC(=O)OC3CCCC3)cc12

Kb [2]: 0.29 nM
Compound: COc1cc(C(=O)NS(=O)(=O)c2ccccc2)ccc1Cn1ccc2ccc(NC(=O)OC3CCCC3)cc21

pKB [1]: 7.72
Compound: CCCn1cc(Cc2ccc(C(=O)O)cc2OC)c2cc(NC(=O)OC3CCCC3)ccc21

Kb [2]: 92.7 nM
Compound: CCCCOC(=O)Nc1ccc2c(Cl)cn(Cc3ccc(C(=O)O)cc3OC)c2c1
Inhibition [6]: 52%

Kb [2]: 0.456 nM
Compound: COc1cc(C(=O)NS(=O)(=O)c2ccccc2C)ccc1Cn1cc(C)c2ccc(NC(=O)CC3CCCC3)cc21
Protection [7]: 54%

Ki [3]: 9.89 nM
Compound: COc1cc(C(=O)NS(=O)(=O)c2ccccc2C)ccc1Cn1cc(C)c2ccc(C(=O)NCC3CCCC3)cc21

Kb [2]: 15.7 nM
Compound: COc1cc(C(=O)O)ccc1Cn1ccc2ccc(NC(=O)OC3CCCC3)cc21
Inhibition [4]: 61%

Ki [3]: 4.9 nM
Compound: CCN(CC)C(=O)/C=C/c1cn(Cc2ccc(C(=O)NS(=O)(=O)c3ccccc3C)cc2OC)c2cc(C(=O)NCC3CCCC3)ccc12

Ki [3]: 0.54 nM
Compound: CCN(CC)C(=O)CCc1cn(Cc2ccc(C(=O)NS(=O)(=O)c3ccccc3C)cc2OC)c2cc(C(=O)NCC3CCCC3)ccc12

pKB [1]: 8.44
Compound: CCCn1cc(Cc2ccc(C(=O)NS(=O)(=O)c3ccccc3)cc2OC)c2cc(NC(=O)OC3CCCC3)ccc21

Kb [2]: 20.7 nM
Compound: COc1cc(C(=O)O)ccc1Cn1ccc2ccc(NC(=O)CC3CCCC3)cc21
Inhibition [4]: 34%

Ki [12]: 1.53 nM | Kb [2]: 0.399 nM
Compound: CNC(=O)CCc1cn(Cc2ccc(C(=O)NS(=O)(=O)c3ccccc3C)cc2OC)c2cc(C(=O)NCC3CCCC3)ccc12
Inhibition [14]: 57% | Protection [15]: 44%
